Tests used:
[1] = Inhibition of Trypanosoma brucei NMT using [3H]-myristoyl-coA/biotinylated CAP5.5 as substrate after 50 mins by scintillation proximity assay
Method in brief: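 TbNMT scintillation proximity assay at 22–23 °C, with test compound dilutions added in DMSO. Reaction: 30 mM Tris pH 7.4, 0.5 mM EDTA, 0.5 mM EGTA, 1.25 mM DTT, 0.1% Triton X-100, 0.125 μM [3H]myristoyl-coA, 0.5 μM biotinylated CAP5.5 peptide, 5 nM enzyme. Enzyme added first, then substrate mix to start; stopped after 50 min with phosphoric acid pH 4.0/MgCl2/SPA beads; scintillation counting.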

[2] = tested on: Trypanosoma brucei brucei; experiment: Antitrypanosomal activity against bloodstream form of Trypanosoma brucei brucei s427 after 69 hrs by resazurin-based […] analysis; assay type: functional, organism-based; conditions: s427, 69 h
Method in brief: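 Bloodstream T. b. brucei s427 was grown in modified HMI9 (56 μM 1-thioglycerol in place of 2-mercaptoethanol) and counted by hemocytometer. Cells (10^4/ml) were added to compound in DMSO and incubated 69 h at 37 °C, 5% CO2. Resazurin (50 μM final) was then added for 4 h more. Fluorescence read at ex 528/em 590 nm.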

[3] = Intrinsic clearance in CD1 mouse liver microsomes at 1 uM measured up to 30 mins by UPLC-MS/MS method; assay type: ADME, microsome; conditions: 0.5 h
[4] = target: T1, Glycylpeptide N-tetradecanoyltransferase 1 (Homo sapiens, UniProt P30419); experiment: Inhibition of human NMT1 using [3H]-myristoyl-coA/biotinylated CAP5.5 as substrate after 15 mins by scintillation proximity assay
T1 sequence (P30419 whole entry): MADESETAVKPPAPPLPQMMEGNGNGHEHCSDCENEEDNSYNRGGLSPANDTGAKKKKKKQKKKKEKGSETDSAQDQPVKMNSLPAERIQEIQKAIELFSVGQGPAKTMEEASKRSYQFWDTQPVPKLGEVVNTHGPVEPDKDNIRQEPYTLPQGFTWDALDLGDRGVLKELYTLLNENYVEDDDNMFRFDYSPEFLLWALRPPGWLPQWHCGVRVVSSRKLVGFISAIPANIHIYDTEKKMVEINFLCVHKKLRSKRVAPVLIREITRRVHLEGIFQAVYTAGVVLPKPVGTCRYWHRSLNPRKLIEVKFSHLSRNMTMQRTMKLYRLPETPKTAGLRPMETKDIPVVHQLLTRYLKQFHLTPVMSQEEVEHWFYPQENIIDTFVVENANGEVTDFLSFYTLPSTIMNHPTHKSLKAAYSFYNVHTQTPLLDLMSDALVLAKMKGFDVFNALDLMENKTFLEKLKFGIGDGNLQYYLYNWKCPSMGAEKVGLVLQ

[5] = tested on: human NMT1 versus Trypanosoma brucei NMT; experiment: Selectivity ratio of IC50 for human NMT1 to IC50 for Trypanosoma brucei NMT; assay type: toxicity; conditions: read-out: Ratio IC50
Method in brief: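 Both enzymes assayed by SPA in the same buffer: 0.125 μM [3H]myristoyl-coA, 0.5 μM biotinylated CAP5.5 peptide, 5 nM NMT, 22–23 °C. Reactions stopped at 15 min for HsNMT1 and 50 min for TbNMT. The ratio is HsNMT IC50 divided by TbNMT IC50.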

human NMT = experiment: Therapeutic index, ratio of IC50 for human NMT to EC50 for bloodstream form of Trypanosoma brucei brucei s427; assay type: toxicity; conditions: read-out: Ratio IC50/EC50

Row | Structure (SMILES) | IC50 [1] [nM] | EC50 [2] [nM] | CLH [3] [mL/min/g] | IC50 [4] [nM] | selectivity ratio [5] | selectivity ratio (human NMT)
1 | CC(C)Cc1ccc2ncccc2c1NS(=O)(=O)c1ccc(CCCCN2C[C@@H](C)N[C@@H](C)C2)cc1 | 16 | 350 | – | – | – | –
2 | CC(C)Cc1ccc2nn(C)cc2c1NS(=O)(=O)c1ccc(CCCCN2CCN3CCC[C@@H]3C2)cc1 | 14 | 140 | 3.7 | – | – | –
3 | CC(C)Cc1ccc2ncccc2c1NS(=O)(=O)c1ccc(CCCOC[C@@H]2CNCCO2)cc1 | < 5 | 39 | – | – | – | –
4 | Cc1ccc2ncccc2c1NS(=O)(=O)c1ccc(Br)cc1 | 33000 | – | 3.6 | > 100000 | > 3 | –
5 | CC(C)Cc1ccc2ncccc2c1NS(=O)(=O)c1ccc(CCCN2CCN(C)CC2)cc1 | 7 | 84 | 2.3 | – | – | –
6 | O=S(=O)(Nc1c(C2CCCC2)ccc2ncccc12)c1ccc(Br)cc1 | 3200 | > 50000 | > 50 | – | – | –
7 | CN1CCC(CCCCc2ccc(S(=O)(=O)Nc3c(N4CCCC4)ccc4ncccc34)cc2)CC1 | 11 | 76 | – | 1200 | 110 | 16
8 | COc1ccc(S(=O)(=O)Nc2cc(C(=O)O)ccc2N2CCCCCC2)cc1 | > 100000 | – | – | – | – | –
9 | Cn1cc2c(NS(=O)(=O)c3ccc(Br)cc3)c(C3CCCC3)ccc2n1 | 26000 | > 50000 | – | > 100000 | > 3.8 | –
10 | CC(C)Cc1ccc2nn(C)cc2c1NS(=O)(=O)c1ccc(CCCCN2CCCN(C)CC2)cc1 | < 5 | 35 | 4 | – | – | –
11 | CC(C)Cc1ccc2ncccc2c1NS(=O)(=O)c1ccc(CCCCC2CCN(C)CC2)cc1 | < 5 | 19 | 6.2 | – | – | –
12 | COC(=O)c1cccc(NS(=O)(=O)c2ccc(Br)cc2)c1 | > 100000 | – | – | – | – | –
13 | CC(C)Cc1ccc2ncccc2c1NS(=O)(=O)c1ccc(CCCO[C@@H]2CCCN(C)C2)cc1 | < 5 | 39 | – | – | – | –
14 | COC(=O)c1ccc(N2CCCC2)c(NS(=O)(=O)c2ccc(Br)cc2)c1 | 800 | 21000 | – | > 100000 | > 100 | > 4.8
15 | CC(C)Cc1ccc2ncccc2c1NS(=O)(=O)c1ccc(CCCCN2CCN3CCC[C@@H]3C2)cc1 | 12 | 250 | 8.9 | – | – | –
16 | CC(C)Cc1ccc2ncccc2c1NS(=O)(=O)c1ccc(CCCOC[C@@H]2CN(C)CCO2)cc1 | < 5 | 33 | – | – | – | –
17 | Cn1cc2c(NS(=O)(=O)c3ccc(Br)cc3)c(CC3CCCCC3)ccc2n1 | 1700 | > 50000 | – | > 100000 | > 59 | –
18 | CC(C)Cc1ccc2nn(C)cc2c1NS(=O)(=O)c1ccc(CCCN2CCCN(C)CC2)cc1 | 5 | 16 | – | – | – | –
19 | O=S(=O)(Nc1ccc2scnc2c1)c1ccc(Br)cc1 | 24000 | – | – | – | – | –
20 | Cn1cc2c(NS(=O)(=O)c3ccc(Br)cc3)cccc2n1 | 27000 | > 50000 | 6.3 | > 100000 | > 3.7 | –
21 | O=S(=O)(Nc1c(Cc2ccccc2)ccc2ncccc12)c1ccc(Br)cc1 | 6200 | > 50000 | 23 | > 100000 | > 16 | –

Row | Structure (SMILES) | IC50 [1] [nM] | EC50 [2] [nM] | CLH [3] [mL/min/g] | IC50 [4] [nM] | selectivity ratio [5] | selectivity ratio (human NMT)
22 | O=S(=O)(Nc1c(N2CCCCCC2)ccc2ncccc12)c1ccc(Br)cc1 | 690 | 18000 | > 50 | – | – | –
23 | O=S(=O)(Nc1c(-c2ccccc2)ccc2ncccc12)c1ccc(Br)cc1 | > 100000 | 50000 | – | > 100000 | – | –
24 | CC(C)Cc1ccc2nn(C)cc2c1NS(=O)(=O)c1ccc(CCCOC[C@H]2CN(C)CCO2)cc1 | < 5 | 9 | 22 | – | – | –
25 | CC(C)Cc1ccc2ncccc2c1NS(=O)(=O)c1ccc(CCCCN2CCNCC2)cc1 | 10 | 180 | 1.3 | – | – | –
26 | CC(C)Cc1ccc2ncccc2c1NS(=O)(=O)c1ccc(CCCCC2CCNCC2)cc1 | < 5 | 21 | 1.5 | – | – | –
27 | CC(C)Cc1ccc2nn(C)cc2c1NS(=O)(=O)c1ccc(CCCOC[C@@H]2COCCN2C)cc1 | 9 | 76 | – | – | – | –
28 | CC(C)Cc1ccc2ncccc2c1NS(=O)(=O)c1ccc(CCCN2CCCN(C)CC2)cc1 | < 5 | 18 | 3.7 | – | – | –
29 | COC(=O)c1ccc(N2CCCC2)c(NS(=O)(=O)c2ccc(OC)cc2)c1 | 700 | 15000 | – | > 100000 | > 100 | > 6.7
30 | CCC(CC)c1ccc2ncccc2c1NS(=O)(=O)c1ccc(Br)cc1 | 5700 | > 50000 | – | > 100000 | > 17 | –
31 | O=S(=O)(Nc1cc(-c2cccnc2)ccc1N1CCCC1)c1ccc(Br)cc1 | 39000 | – | – | – | – | –
32 | CC(C)Cc1ccc2nn(C)cc2c1NS(=O)(=O)c1ccc(CCCOC[C@H]2CCCN2C)cc1 | < 5 | 20 | – | – | – | –
33 | CC(C)Cc1ccc2ncccc2c1NS(=O)(=O)c1ccc(Br)cc1 | 1700 | > 50000 | > 50 | > 100000 | > 59 | –
34 | CC(C)Cc1ccc2ncccc2c1NS(=O)(=O)c1ccc(CCCC2CCN(C)CC2)cc1 | < 5 | 9 | 2.6 | – | – | –
35 | CC(C)Cc1ccc2nn(C)cc2c1NS(=O)(=O)c1ccc(CCCC2CCN(C)CC2)cc1 | < 5 | 5 | 1.2 | – | – | –
36 | COC(=O)c1ccc(N2CCCCC2)c(NS(=O)(=O)c2ccc(Br)cc2)c1 | > 100000 | – | – | – | – | –
37 | CC(C)Cc1ccc2nn(C)cc2c1NS(=O)(=O)c1ccc(Br)cc1 | 1100 | > 50000 | – | > 100000 | > 91 | –
38 | CC(C)Cc1ccc2nn(C)cc2c1NS(=O)(=O)c1ccc(CCCOC[C@@H]2CN(C)CCO2)cc1 | < 5 | 26 | 24 | – | – | –
39 | O=S(=O)(Nc1cccc2ncccc12)c1ccc(Br)cc1 | 87000 to 90000 | > 50000 | – | > 100000 | > 1.1 | –
40 | O=C1OCc2c1ccc(N1CCCC1)c2NS(=O)(=O)c1ccc(Br)cc1 | > 100000 | – | – | – | – | –
41 | CC(C)Cc1ccc2ncccc2c1NS(=O)(=O)c1ccc(CCCO[C@H]2C[C@H]3CC[C@@H](C2)N3C)cc1 | < 5 | 9 | 2.3 | – | – | –
